This is an account of results in ChEMBL document CHEMBL1135646, “In vitro photodynamic properties of chalcogenopyrylium analogues of the thiopyrylium antitumor agent AA1” (J Med Chem, 2002).

Data set [1] in a line: Distribution coefficient between octanol and phosphate buffer at pH6.0. As to conditions: pH 6. The data set is classed as physicochemical. A digest of the protocol:
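Shake-flask partitioning between n-octanol and pH 6 phosphate buffer as the aqueous phase. Mixing for 3–5 min, then 1 h settling, with equilibration at 23 °C. Each phase is quantified by UV–visible spectrophotometry, and the result is reported as log P.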

For a further data set, the system named is Colon 26. Kind of data set: Effective concentration evaluated in light induced toxicity toward COLO-26, murine colon carcinoma cell line after irradiation with 15 J/cm**2 of 360-800nm light. In kind it is functional, cell-based. The conditions noted are these: Mus musculus, Colon 26, light or radiation study. A digest of the protocol:
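Colo-26 cells in RPMI 1640 with 10% FCS are seeded at 5×10^3 cells/well the evening before. Cells are washed with PBS and given dye in HBSS with 1% FCS for 2 h at 37 °C. After a wash, irradiation in PBS with 1% FCS uses filtered 360–800-nm tungsten-halogen light to 15 J cm⁻². Growth medium is added and cells are held 24 h. MTT read-out; EC50 is the concentration giving 50% cell kill.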

Data set [2] can be described thus: compound evaluated for dark induced toxicity toward COLO-26, murine colon carcinoma cell line. The data set is classed as cell-based. As to conditions: mouse, COLO-26 (Colon 26) murine colon carcinoma cells; read-out: LD50 (the source's name). Put shortly: (§1)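 Colo-26 murine colon carcinoma cells were grown in RPMI 1640 with 10% FCS at 37 °C, 5% CO2, and plated at 5×10^3 cells/well the evening before. After two PBS washes, they took dye at various concentrations in HBSS with 1% FCS at 37 °C. They were then washed, left unirradiated, given growth medium, and kept 24 h. Survival was read by MTT, and LD50 is the 50% kill concentration.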

Data set [3] in a line: Ratio of LD50 value to that of EC50 value. In kind it is functional.
A short description of data set [4]: Lethal dose evaluated in dark induced toxicity toward COLO-26, murine colon carcinoma cell line. The conditions noted are these: mouse, COLO-26 (Colon 26) murine colon carcinoma cells; read-out: LD50 (the source's name). Put shortly:
as §1

By logD is commonly meant lipophilicity at a set pH, counting ionised and neutral species. A high value points to higher lipophilicity. What is called EC50 is the concentration giving half of the maximal effect. Higher therefore signals a need for much substance. As to `CN(C)c1ccc(-c2cc(-c3ccccc3)[se+]c(-c3ccc(N)cc3)c2)cc1`, the logD in data set [1] stood at 1.2. The EC50 with Colon 26 was 200 nM. Also, the CC50 in data set [2] came out at 2600 nM. Also, the Ratio in data set [3] was determined as 13.
Molecule `CN(C)c1ccc(-c2cc(-c3ccc(N)cc3)[se+]c(-c3ccc(N4CCOCC4)cc3)c2)cc1` showed a logD in data set [1] of 1. Besides, in the data set with Colon 26, a half-maximal effect (EC50) was put at 70 nM. Further, the CC50 in data set [2] stood at 1500 nM. Besides, the Ratio in data set [3] turned out to be 21.
For the molecule `CN(C)c1ccc(-c2cc(-c3ccc(N)cc3)[s+]c(-c3ccc(N4CCOCC4)cc3)c2)cc1`, in data set [1], the logD was found to be 0.9. Moreover, the CC50 in data set [2] was determined as 900 nM.
In the same order, the values of `CN(C)c1ccc(-c2cc(-c3ccc(N)cc3)[s+]c(-c3ccc(N)cc3)c2)cc1` are 1.9 and 100 nM.
In data set [1], `CN(C)c1ccc(-c2cc(-c3ccc(N(C)C)cc3)[se+]c(-c3ccc(N(C)C)cc3)c2)cc1` showed a logD of 2.2. This molecule gave an EC50 in the data set on Colon 26 of 300 nM. Moreover, the CC50 in data set [2] stood at 500 nM. Moreover, the Ratio in data set [3] came to 1.7.
As to `CN(C)c1ccc(-c2cc(-c3ccccc3)cc(-c3ccc(N)cc3)[se+]2)cc1`, the logD in data set [1] amounted to 1.3. For the same molecule, the CC50 in data set [2] was found to be 400 nM.
For the molecule `Nc1ccc(-c2cc(-c3ccc(N4CCOCC4)cc3)cc(-c3ccc(N)cc3)[te+]2)cc1`, the logD in data set [1] is 1.9. The CC50 in data set [2] was 1400 nM.
On the same counts, the results for `CN(C)c1ccc(-c2cc(-c3ccccc3)[te+]c(-c3ccc(N)cc3)c2)cc1` are 1.9 and 600 nM.
In data set [1], `Nc1ccc(-c2cc(-c3ccc(N4CCOCC4)cc3)cc(-c3ccc(N4CCOCC4)cc3)[s+]2)cc1` returned a logD of 1.3. Also, the EC50 with Colon 26 was 2000 nM. For the same molecule, in data set [2], the CC50 amounted to 66000 nM. Moreover, in data set [3], the Ratio turned out to be 33.
Consider `Nc1ccc(-c2cc(-c3ccc(N4CCOCC4)cc3)cc(-c3ccc(N)cc3)[s+]2)cc1`, for which the logD in data set [1] was 1.8. The CC50 in data set [2] is 800 nM.
With `CN(C)c1ccc(-c2cc(-c3ccc(N)cc3)[te+]c(-c3ccc(N4CCOCC4)cc3)c2)cc1`, in data set [1], the logD was 1. Moreover, the CC50 in data set [4] was 500 nM.
Molecule `CN(C)c1ccc(-c2cc(-c3ccc(N(C)C)cc3)[s+]c(-c3ccc(N(C)C)cc3)c2)cc1` had a logD in data set [1] of 2.2. In the data set on Colon 26, this molecule displayed an EC50 of 200 nM. Also, in data set [2], the CC50 is 500 nM. For the same molecule, the Ratio in data set [3] was 2.5.
In the case of `Nc1ccc(-c2cc(-c3ccc(N4CCOCC4)cc3)cc(-c3ccccc3)[se+]2)cc1`, the logD in data set [1] came out at 1.2. Besides, the CC50 in data set [2] worked out at 6500 nM.
On the same counts, the results for `CN(C)c1ccc(-c2cc(-c3ccccc3)[s+]c(-c3ccc(N)cc3)c2)cc1` are 1.3 and 70 nM.
In data set [1], `Nc1ccc(-c2cc(-c3ccc(N4CCOCC4)cc3)cc(-c3ccc(N4CCOCC4)cc3)[se+]2)cc1` showed a logD of 1.2. The molecule further registered an EC50 in the data set with Colon 26 of 1900 nM. Besides, the CC50 in data set [2] was 6900 nM. The Ratio in data set [3] was 3.6.
Consider `Nc1ccc(-c2cc(-c3ccccc3)cc(-c3ccc(N4CCOCC4)cc3)[se+]2)cc1`, for which, in data set [1], the log distribution coefficient (logD) amounted to 0.9. In addition, the CC50 in data set [2] was 900 nM.
`Nc1ccc(-c2cc(-c3ccc(N4CCOCC4)cc3)cc(-c3ccc(N)cc3)[se+]2)cc1`: the logD in data set [1] stood at 1.5. In the data set with Colon 26, this molecule yielded an EC50 of 1200 nM. In addition, the CC50 in data set [2] is 3800 nM. For the same molecule, the Ratio in data set [3] is 3.2.
Molecule `Nc1ccc(-c2cc(-c3ccccc3)cc(-c3ccc(N4CCOCC4)cc3)[s+]2)cc1` gave a logD in data set [1] of 1.1. Further, in data set [2], the CC50 stood at 1800 nM.
`Nc1ccc(-c2cc(-c3ccccc3)cc(-c3ccc(N4CCOCC4)cc3)[te+]2)cc1` came in with a logD in data set [1] of 1. Also, the CC50 in data set [2] turned out to be 70 nM.
`CN(C)c1ccc(-c2cc(-c3ccc(N)cc3)[te+]c(-c3ccc(N)cc3)c2)cc1`: the logD in data set [1] stood at 2. Moreover, in data set [2], the CC50 was found to be 500 nM.
On to `Nc1ccc(-c2cc(-c3ccc(N4CCOCC4)cc3)cc(-c3ccc(N4CCOCC4)cc3)[te+]2)cc1`, for which, in data set [1], the logD was 1.6. This molecule displayed an EC50 in the data set with Colon 26 of 600 nM. In addition, the CC50 in data set [2] was 800 nM. The Ratio in data set [3] amounted to 1.3.
On the same counts, the results for `CN(C)c1ccc(-c2cc(-c3ccc(N)cc3)[se+]c(-c3ccc(N)cc3)c2)cc1` are 1.7, 370 nM, 1400 nM and 3.8.
For the molecule `c1cc(N2CCOCC2)ccc1-c1cc(-c2ccc(N3CCOCC3)cc2)[se+]c(-c2ccc(N3CCOCC3)cc2)c1`, the logD in data set [1] came out at 1.2. Besides, the EC50 in the data set on Colon 26 came out at 800 nM. Moreover, in data set [2], the CC50 stood at 7200 nM. Moreover, the Ratio in data set [3] is 9.
